Source: ChEMBL document CHEMBL1128256, “Synthesis, biological evaluation, and structure analysis of a series of new 1,5-anhydrohexitol nucleosides” (J Med Chem, 1995)
pKi: −log10 of the molar value. ≈ marks a conversion by molar mass, not a printed value.

Legend:
E6SM [1] = assay: Tested for the minimum inhibitory concentration required to reduce herpes simplex virus type 2 (HSV-2) strain G induced cytopathogenicity by 50%.; type: functional; conditions: Homo sapiens
Summary of the method: (§1)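 Inhibition of virus-induced cytopathogenicity in human embryonic skin-muscle (E6SM) fibroblasts seeded in 96-well trays. Viruses were HSV-1 (KOS, F, McIntyre), TK- HSV-1 B2006, TK-/TK+ HSV-1 clinical isolate VMW-1837 and HSV-2 (G, 196, Lyons). […] MCC is the lowest concentration giving microscopically detectable alteration of normal cell morphology; highest concentration tested was 400 µg/mL.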

E6SM [2] = assay: Tested for the minimum inhibitory concentration required to reduce herpes simplex virus type 1 (HSV-1) strain KOS induced cytopathogenicity by 50%.; type: functional; conditions: Homo sapiens; summary of the method: as §1
E6SM [3] = assay: Tested for the minimum inhibitory concentration required to reduce vaccinia virus(VV) induced cytopathogenicity by 50%.; type: functional; conditions: Homo sapiens
E6SM [4] = assay: Tested for the minimum inhibitory concentration required to reduce herpes simplex virus type 1 (TK- / TK+ HSV-1) strain VMW-1837 induced cytopathogenicity by 50%.; type: functional; conditions: Homo sapiens; summary of the method: as §1
E6SM [5] = assay: Tested for the minimum cytotoxic concentration required to cause a microscopically detectable alteration of normal cell morphology in human embryonic skin muscle (E6SM) fibroblast cell cultures.; type: functional; summary of the method: as §1
E6SM [6] = assay: Tested for the minimum inhibitory concentration required to reduce thymidine kinase deficient herpes simplex virus type 1 (TK- HSV-1) strain B2006 induced cytopathogenicity by 50%.; type: functional; conditions: Homo sapiens; summary of the method: as §1
HEL [7] = assay: Tested for the cytotoxic concentration, required to reduce cell growth by 50% in human embryonic lung (HEL) cells.; type: functional
Summary of the method: (§2)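 Virus plaque formation assay in human embryonic lung (HEL) cells seeded in 96-well trays. Targets were TK+ VZV (Oka, YS), TK- VZV (07/1, YS/R) and CMV (AD169, Davis). Value is the concentration that reduces plaque number by 50%. Cytotoxicity in HEL cells was taken as the concentration that reduces cell growth by 50%.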

HEL [8] = assay: Tested for the inhibitory concentration required to reduce TK+ Varicella-Zoster virus (TK+ VZV) strain OKA plaque formation by 50%.; type: functional, cell-based; conditions: Homo sapiens
HEL [9] = assay: Tested for the inhibitory concentration required to reduce TK+ Varicella-Zoster virus (TK+ VZV) strain YS plaque formation by 50%; type: functional, cell-based; conditions: Homo sapiens
HEL [10] = assay: Tested for the inhibitory concentration required to reduce cytomegalovirus (CMV) strain AD-169 plaque formation by 50%.; type: functional, cell-based; conditions: Homo sapiens; summary of the method: as §2
HEL [11] = assay: Tested for the inhibitory concentration required to reduce cytomegalovirus (CMV) strain Davis plaque formation by 50%.; type: functional, cell-based; conditions: Homo sapiens; summary of the method: as §2
HEL [12] = assay: Tested for the inhibitory concentration required to reduce thymidine kinase deficient Varicella-Zoster virus (TK- VZV) strain 07/1 plaque formation by 50%.; type: functional, cell-based; conditions: Homo sapiens
HEL [13] = assay: Tested for the inhibitory concentration required to reduce thymidine kinase deficient Varicella-Zoster virus (TK- VZV) strain YS/R plaque formation by 50%.; type: functional, cell-based; conditions: Homo sapiens
E6SM [14] = assay: Tested for the minimum inhibitory concentration required to reduce vesicular stomatitis virus(VSV) induced cytopathogenicity by 50%; type: functional; conditions: Homo sapiens
E6SM [15] = assay: (§3) Tested for the minimum inhibitory concentration required to reduce herpes simplex virus type 2 (HSV-2) strain 196 induced cytopathogenicity by 50%.; type: functional; conditions: Homo sapiens; summary of the method: as §1
E6SM [16] = assay: Tested for the minimum inhibitory concentration required to reduce herpes simplex virus type 2 (HSV-2) strain Lyons induced cytopathogenicity by 50%.; type: functional; conditions: Homo sapiens; summary of the method: as §1
E6SM [17] = assay: Tested for the minimum inhibitory concentration required to reduce herpes simplex virus type 1 (HSV-1) strain F induced cytopathogenicity by 50%.; type: functional; conditions: Homo sapiens; summary of the method: as §1
E6SM [18] = assay: Tested for the minimum inhibitory concentration required to reduce herpes simplex virus type 1 (HSV-1) strain McIntyre induced cytopathogenicity by 50%.; type: functional; conditions: Homo sapiens; summary of the method: as §1
E6SM [19] = assay: Tested for the minimum inhibitory concentration required to reduce thymidine kinase deficient herpes simplex virus type 1 (TK- / TK+ HSV-1) strain VMW-1837 induced cytopathogenicity by 50%.; type: functional; conditions: Homo sapiens; summary of the method: as §1
Mus musculus = organism: Mus musculus; assay: Inhibition constant assumed to reflect the affinity for the transport site in mouse erythrocytes; type: functional
Summary of the method: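 Thymidine influx competition in erythrocytes from male B6D2F1 mice, 10% hematocrit in buffered saline, room temperature. [methyl-3H]thymidine at 0.1, 0.2, 0.5 and 1 mM, alone or with inhibitor at 0.053–1.05 mM. Influx stopped after 3 s with NBMPR. Pellets extracted in 5% perchloric acid and counted by scintillation. Zero-time trapping subtracted. Duplicate samples. Ki from Dixon plot.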

E6SM [20] = assay: as §3; type: functional; conditions: Homo sapiens; remark: listed apart in the source
HEL [21] = assay: Tested for the 50% inhibitory concentration required to reduce TK+ Varicella-Zoster virus (TK+ VZV) strain YS plaque formation by 50%; type: functional, cell-based; conditions: Homo sapiens; summary of the method: as §2

| Compound | MIC (E6SM [1]) [µg/mL] | MIC (E6SM [2]) [µg/mL] | MIC (E6SM [3]) [µg/mL] | MIC (E6SM [4]) [µg/mL] | MCC (E6SM [5]) [µg/mL] | MIC (E6SM [6]) [µg/mL] | CC50 (HEL [7]) [µg/mL] | IC50 (HEL [8]) [µg/mL] | IC50 (HEL [9]) [µg/mL] | IC50 (HEL [10]) [µg/mL] | IC50 (HEL [11]) [µg/mL] | IC50 (HEL [12]) [µg/mL] | IC50 (HEL [13]) [µg/mL] | MIC (E6SM [14]) [µg/mL] | MIC (E6SM [16]) [µg/mL] | MIC (E6SM [17]) [µg/mL] | MIC (E6SM [18]) [µg/mL] | also measured |
| --- | --- | --- | --- | --- | --- | --- | --- | --- | --- | --- | --- | --- | --- | --- | --- | --- | --- | --- |
| CCc1cn(C2COC(CO)C(O)C2)c(=O)[nH]c1=O (stereo unspecified) | 0.4 (≈ 1.48 µM) | 0.02 (≈ 0.074 µM) | 200 (≈ 740 µM) | 0.4 (≈ 1.48 µM) | > 400 | > 400 | > 50 | > 50 | > 50 | > 50 | > 50 | > 50 | > 50 |  |  |  |  |  |
| Nc1nc(N)c2ncn(C3COC(CO)C(O)C3)c2n1 (stereo unspecified) | 0.7 (≈ 2.5 µM) | 0.2 (≈ 0.714 µM) | 7 (≈ 25 µM) | 0.7 (≈ 2.5 µM) | > 400 | 7 (≈ 25 µM) | 25 (≈ 89.2 µM) | 1.2 (≈ 4.28 µM) | 2 (≈ 7.14 µM) | 2 (≈ 7.14 µM) | 0.8 (≈ 2.85 µM) | 2.4 (≈ 8.56 µM) | 5 (≈ 17.8 µM) | > 200 |  |  |  |  |
| O=c1[nH]c(=O)n(C2COC(CO)C(O)C2)cc1I (stereo unspecified) | 0.4 (≈ 1.09 µM) | 0.02 (≈ 0.0543 µM) | 200 (≈ 543 µM) |  | > 400 | > 400 | > 50 | > 100 | > 100 | > 40 | > 40 | > 100 | > 100 |  | 0.4 (≈ 1.09 µM) | 0.01 (≈ 0.0272 µM) | 0.04 (≈ 0.109 µM) | MIC (E6SM [15]): 0.7 µg/mL (≈ 1.9 µM); MIC (E6SM [19]): 4 µg/mL (≈ 10.9 µM) |
| Nc1nc2c(ncn2COCCO)c(=O)[nH]1 [ACYCLOVIR] |  |  |  |  |  |  | > 200 |  |  | 20 (≈ 88.8 µM) |  |  |  |  |  |  |  |  |
| O=c1[nH]c(=O)n([C@H]2C[C@H](O)[C@@H](CO)O2)cc1/C=C/Br [BRIVUDINE] | > 200 | 0.004 (≈ 0.012 µM) | 2 (≈ 6 µM) | 70 (≈ 210 µM) | > 400 | 40 (≈ 120 µM) | > 50 | 0.0007 (≈ 0.0021 µM) | 0.0015 (≈ 0.0045 µM) | > 100 | > 100 | 8 (≈ 24 µM) | 30 (≈ 90.1 µM) | > 200 | 70 (≈ 210 µM) | 0.004 (≈ 0.012 µM) | 0.2 (≈ 0.6 µM) | pKi (Mus musculus): 4.64; MIC (E6SM [20]): 300 µg/mL (≈ 901 µM) |
| O=c1ccn([C@H]2C[C@H](O)[C@@H](CO)O2)c(=O)[nH]1 [DEOXYURIDINE] |  |  |  |  |  |  |  |  |  |  |  |  |  |  |  |  |  | pKi (Mus musculus): 3.96 |
| Nc1nc2c(ncn2COC(CO)CO)c(=O)[nH]1 [GANCICLOVIR] |  |  |  |  |  |  | > 200 | 0.02 (≈ 0.0784 µM) | 0.072 (≈ 0.282 µM) | 2.9 (≈ 11.4 µM) | 6.2 (≈ 24.3 µM) | 0.1 (≈ 0.392 µM) | 0.9 (≈ 3.53 µM) |  |  |  |  |  |
| O=c1[nH]c(=O)n([C@H]2C[C@H](O)[C@@H](CO)O2)cc1I [IDOXURIDINE] | 0.2 (≈ 0.565 µM) | 0.2 (≈ 0.565 µM) | 0.7 (≈ 1.98 µM) | 10 (≈ 28.2 µM) | > 400 | 40 (≈ 113 µM) | > 50 | 0.17 (≈ 0.48 µM) |  | 20 (≈ 56.5 µM) | > 50 | 4 (≈ 11.3 µM) | 4 (≈ 11.3 µM) | > 400 | 0.2 (≈ 0.565 µM) | 0.2 (≈ 0.565 µM) | 1 (≈ 2.82 µM) | MIC (E6SM [15]): 0.2 µg/mL (≈ 0.565 µM); IC50 (HEL [21]): 0.4 µg/mL (≈ 1.13 µM) |
